Measured values from ChEMBL document CHEMBL1136635, “Modification of the N-terminus of peptidomimetic protein tyrosine phosphatase 1B (PTP1B) inhibitors: identification of analogues with cellular activity” (Bioorg Med Chem Lett, 2003).
Square brackets hold non-standard residues; d marks the D form. Peptide text beside a SMILES is read from it. sY = N[C@@H](Cc1ccc(OS(=O)(=O)O)cc1)C(=O)O; Nle = CCCC[C@H](N)C(=O)O

How the values were obtained:
[1] = molecular target: Receptor-type tyrosine-protein phosphatase F (Homo sapiens) (UniProt P10586); assay: Inhibitory activity against phosphatase (LAR) at a concentration of 100 uM
Receptor-type tyrosine-protein phosphatase F (Homo sapiens), sequence (P10586 whole entry, the tested form may be a part): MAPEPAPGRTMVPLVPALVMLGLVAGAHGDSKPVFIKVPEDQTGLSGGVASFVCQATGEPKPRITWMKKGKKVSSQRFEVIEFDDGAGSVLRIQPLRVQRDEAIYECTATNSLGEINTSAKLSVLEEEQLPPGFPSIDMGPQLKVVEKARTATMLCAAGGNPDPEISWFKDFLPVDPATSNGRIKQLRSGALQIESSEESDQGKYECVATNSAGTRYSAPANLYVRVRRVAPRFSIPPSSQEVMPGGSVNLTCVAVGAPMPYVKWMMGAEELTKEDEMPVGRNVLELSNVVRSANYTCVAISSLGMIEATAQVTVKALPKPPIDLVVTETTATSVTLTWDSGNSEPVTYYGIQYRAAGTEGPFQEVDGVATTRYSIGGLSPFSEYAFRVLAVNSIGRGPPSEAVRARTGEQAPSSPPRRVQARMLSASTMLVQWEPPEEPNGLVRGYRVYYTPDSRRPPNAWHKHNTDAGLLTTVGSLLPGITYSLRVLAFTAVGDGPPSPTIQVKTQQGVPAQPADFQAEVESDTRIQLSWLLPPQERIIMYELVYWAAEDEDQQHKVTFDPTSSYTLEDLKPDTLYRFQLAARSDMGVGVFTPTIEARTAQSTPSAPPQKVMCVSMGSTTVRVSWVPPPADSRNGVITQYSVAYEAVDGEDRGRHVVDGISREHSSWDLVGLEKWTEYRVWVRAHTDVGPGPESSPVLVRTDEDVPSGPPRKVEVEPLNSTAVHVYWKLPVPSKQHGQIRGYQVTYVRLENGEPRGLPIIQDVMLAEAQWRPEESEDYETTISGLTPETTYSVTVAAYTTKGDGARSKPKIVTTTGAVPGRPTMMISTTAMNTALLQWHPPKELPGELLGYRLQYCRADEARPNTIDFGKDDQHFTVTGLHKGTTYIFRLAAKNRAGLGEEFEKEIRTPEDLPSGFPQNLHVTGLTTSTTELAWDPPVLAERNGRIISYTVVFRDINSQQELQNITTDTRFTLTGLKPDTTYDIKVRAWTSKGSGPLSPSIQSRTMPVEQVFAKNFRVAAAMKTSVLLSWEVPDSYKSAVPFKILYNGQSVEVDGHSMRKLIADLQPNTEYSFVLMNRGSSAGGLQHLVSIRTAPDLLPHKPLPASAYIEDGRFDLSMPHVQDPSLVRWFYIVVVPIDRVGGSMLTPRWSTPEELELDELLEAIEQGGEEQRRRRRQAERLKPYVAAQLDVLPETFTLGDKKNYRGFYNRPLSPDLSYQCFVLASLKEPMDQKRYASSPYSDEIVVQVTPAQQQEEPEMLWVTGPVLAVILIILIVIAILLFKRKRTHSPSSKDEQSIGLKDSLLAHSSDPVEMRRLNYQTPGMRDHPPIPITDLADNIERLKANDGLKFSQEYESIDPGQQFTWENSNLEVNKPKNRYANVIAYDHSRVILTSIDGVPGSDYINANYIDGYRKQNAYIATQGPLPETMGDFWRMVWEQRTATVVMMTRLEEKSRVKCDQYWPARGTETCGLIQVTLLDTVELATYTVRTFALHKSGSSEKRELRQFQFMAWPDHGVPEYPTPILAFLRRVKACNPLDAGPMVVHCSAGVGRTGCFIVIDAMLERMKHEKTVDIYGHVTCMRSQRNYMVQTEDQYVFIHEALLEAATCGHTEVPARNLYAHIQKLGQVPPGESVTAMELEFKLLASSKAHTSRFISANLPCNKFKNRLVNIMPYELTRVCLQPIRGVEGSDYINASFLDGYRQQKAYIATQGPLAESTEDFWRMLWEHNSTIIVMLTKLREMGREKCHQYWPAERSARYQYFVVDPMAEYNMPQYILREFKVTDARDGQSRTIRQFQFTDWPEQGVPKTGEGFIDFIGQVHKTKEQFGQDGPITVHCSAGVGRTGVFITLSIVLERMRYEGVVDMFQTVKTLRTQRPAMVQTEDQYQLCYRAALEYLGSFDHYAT
How it was run: (§1)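 Purified recombinant human enzyme constructs; PTP1B is a C-terminally truncated soluble form, tested alongside LAR and SHP-2. Activity is read as the initial rate of p-nitrophenyl phosphate (pNPP) hydrolysis and reported as percent inhibition. PTP1B is tested at 100, 10 and 1 µM, or 10 and 1 µM in the salicylate series; LAR and SHP-2 at 100 µM.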

[2] = molecular target: T1, Tyrosine-protein phosphatase non-receptor type 1 (Homo sapiens) (UniProt P18031); assay: Inhibitory activity against human protein tyrosine phosphatase 1B (PTP1B) at a concentration of 1 uM; how it was run: as §1
T1 sequence (whole entry): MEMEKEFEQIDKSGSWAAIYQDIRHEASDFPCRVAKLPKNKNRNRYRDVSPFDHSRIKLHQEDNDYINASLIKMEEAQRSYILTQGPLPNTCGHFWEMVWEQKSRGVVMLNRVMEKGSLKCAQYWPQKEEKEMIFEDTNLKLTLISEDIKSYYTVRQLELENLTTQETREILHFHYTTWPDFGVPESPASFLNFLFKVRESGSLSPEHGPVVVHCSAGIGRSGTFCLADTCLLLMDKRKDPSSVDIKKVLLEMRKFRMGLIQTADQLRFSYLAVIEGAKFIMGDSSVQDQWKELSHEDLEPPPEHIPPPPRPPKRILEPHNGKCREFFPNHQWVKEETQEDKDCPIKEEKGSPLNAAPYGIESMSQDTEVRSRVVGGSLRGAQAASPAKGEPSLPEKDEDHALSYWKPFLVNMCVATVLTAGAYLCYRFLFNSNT

[3] = molecular target: T2, Tyrosine-protein phosphatase non-receptor type 11 (Homo sapiens) (UniProt Q06124); assay: Inhibition of recombinant human phosphatase (SHP-2) at a concentration of 100 uM; how it was run: as §1
T2 sequence (whole entry): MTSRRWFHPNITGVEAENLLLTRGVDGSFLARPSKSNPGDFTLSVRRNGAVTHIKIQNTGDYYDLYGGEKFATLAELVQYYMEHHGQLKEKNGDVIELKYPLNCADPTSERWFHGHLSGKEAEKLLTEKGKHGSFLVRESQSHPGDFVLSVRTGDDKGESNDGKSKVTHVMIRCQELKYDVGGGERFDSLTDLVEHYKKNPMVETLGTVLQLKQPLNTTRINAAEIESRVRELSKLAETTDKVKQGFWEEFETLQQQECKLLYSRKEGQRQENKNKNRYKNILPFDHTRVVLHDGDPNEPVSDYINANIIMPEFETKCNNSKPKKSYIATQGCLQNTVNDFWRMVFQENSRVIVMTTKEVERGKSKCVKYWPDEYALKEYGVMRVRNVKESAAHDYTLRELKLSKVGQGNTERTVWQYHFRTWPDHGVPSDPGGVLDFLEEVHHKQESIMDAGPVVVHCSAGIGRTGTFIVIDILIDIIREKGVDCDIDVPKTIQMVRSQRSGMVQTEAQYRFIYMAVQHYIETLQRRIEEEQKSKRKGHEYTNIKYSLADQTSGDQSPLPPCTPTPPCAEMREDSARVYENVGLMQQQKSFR

[4] = molecular target: T1, Tyrosine-protein phosphatase non-receptor type 1 (Homo sapiens); assay: Inhibitory activity against human protein tyrosine phosphatase 1B (PTP1B) at a concentration of 100 uM; how it was run: as §1
[5] = molecular target: T3, Tyrosine-protein phosphatase non-receptor type 1 (Homo sapiens, UniProt P18031); assay: Inhibitory activity against human protein tyrosine phosphatase 1B (PTP1B)
T3 sequence (P18031 whole entry): T1 sequence (whole entry)
How it was run: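 Ki against a C-terminally truncated, soluble recombinant human PTP1B. Initial rates of pNPP hydrolysis are measured, and the Ki is computed by the Cornish-Bowden direct linear method.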

[6] = Uptake of 2-DOG (2-deoxyglucose) into L6 myocytes in the presence of half-maximal concentration of insulin at 100 uM; assay type: functional, Rattus norvegicus
How it was run: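 L6 myotubes are exposed to compound at 100 µM with 10 nM insulin, a dose eliciting about 50% of maximal uptake. The initial rate of 2-[3H]deoxyglucose uptake is measured, with L-[14C]glucose marking extracellular space, and normalized to recovered lysate protein. Net insulin-dependent transport with inhibitor is expressed as a percent of that without inhibitor.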

[7] = molecular target: T1, Tyrosine-protein phosphatase non-receptor type 1 (Homo sapiens); assay: Inhibitory activity against human protein tyrosine phosphatase 1B (PTP1B) at a concentration of 10 uM; how it was run: as §1
[8] = molecular target: Tyrosine-protein phosphatase non-receptor type 11, SHP-2 (Homo sapiens) (UniProt Q06124); assay: Inhibitory activity against phosphatase (SHP-2) at a concentration of 100 uM
[9] = molecular target: T2, Tyrosine-protein phosphatase non-receptor type 11 (Homo sapiens); assay: Inhibitory activity against phosphatase ([…]) at a concentration of 100 uM; how it was run: as §1

Row | Structure (SMILES) | inhibition [1] | inhibition [2] | inhibition [3] | inhibition [4] | Ki [5] | inhibition [7] | inhibition [8] | inhibition [9] | Control Uptake [6]
1 | CCCCCNC(=O)[C@H](Cc1ccc(OC(C(=O)O)C(=O)O)cc1)NC(=O)[C@H](C)NC(=O)OC(C)(C)C | 0% | 7% | 3% | 83% | 14 µM | 36% | – | – | 88%
2 | CCCCCNC(=O)[C@H](Cc1ccc(OC(C(=O)O)C(=O)O)cc1)NC(=O)[C@H](CCSC)NC(=O)OC(C)(C)C | 0% | 5% | 4% | 82% | – | 25% | – | – | 74%
3 | CCCCCNC(=O)[C@H](Cc1ccc(OC(C(=O)O)C(=O)O)cc1)NC(=O)[C@H](Cc1c(F)c(F)c(F)c(F)c1F)NC(=O)OC(C)(C)C | 8% | 5% | 0% | 80% | – | 25% | – | – | 100%
4 | CCCCCNC(=O)[C@H](Cc1ccc(OCC(=O)O)c(C(=O)O)c1)NC(=O)[C@H](Cc1ccccc1)NC(=O)Oc1ccccc1 | 0% | 43% | 11% | – | 0.87 µM | 85% | – | – | 103%
5 | CCCCCNC(=O)[C@H](Cc1ccc(OC(C(=O)O)C(=O)O)cc1)NC(=O)[C@@H](NC(=O)OC(C)(C)C)C(C)C | 0% | 3% | – | 72% | – | 18% | 0% | – | –
6 | CCCCCNC(=O)[C@H](Cc1ccc(OCC(=O)O)c(C(=O)O)c1)NC(=O)[C@H](Cc1ccccc1)NC(=O)CCC(=O)O | – | – | – | – | 0.22 µM | – | – | – | –
7 | CCCCCNC(=O)[C@H](Cc1ccc(OCC(=O)O)c(C(=O)O)c1)NC(=O)[C@H](Cc1ccccc1)NC(=O)Cc1ccc(OC)cc1 | 5% | 46% | 25% | – | 0.67 µM | 87% | – | – | 141%
8 | CCCCCNC(=O)[C@H](Cc1ccc(OC(C(=O)O)C(=O)O)cc1)NC(=O)[C@H](CC1CCCCC1)NC(=O)OC(C)(C)C | 4% | 1% | 0% | 88% | – | 18% | – | – | 93%
9 | CCCCCNC(=O)[C@H](Cc1ccc(OCC(=O)O)c(C(=O)O)c1)NC(=O)[C@H](Cc1ccccc1)NC(=O)Cn1nnnc1S | 0% | 57% | 10% | – | 0.7 µM | 91% | – | – | 89%
10 | CCCCCCCCCCCCCCCCCC(=O)N[C@@H](Cc1ccccc1)C(=O)N[C@@H](Cc1ccc(OCC(=O)O)c(C(=O)O)c1)C(=O)NCCCCC | 0% | 1% | – | – | – | 3% | 54% | – | –
11 | CCCC[C@H](NC(=O)[C@H](Cc1ccc(OS(=O)(=O)O)cc1)NC(=O)[C@H](CC(=O)O)NC(C)=O)C(N)=O (Ac-Asp-[sY]-[Nle]-NH2) | – | – | – | – | 5 µM | – | – | – | –
12 | CCCCCNC(=O)[C@H](Cc1ccc(OCC(=O)O)c(C(=O)O)c1)NC(=O)[C@H](Cc1ccccc1)NC(=O)Cc1ccc(C(F)(F)F)cc1 | 0% | 39% | 28% | – | 0.59 µM | 85% | – | – | 130%
13 | CCCCCNC(=O)[C@H](Cc1ccc(OCC(=O)O)c(C(=O)O)c1)NC(=O)[C@H](Cc1ccccc1)NC(=O)CCc1ccccc1 | 0% | 22% | 12% | – | 1.4 µM | 74% | – | – | 136%
14 | CCCCCNC(=O)[C@H](Cc1ccc(OC(C(=O)O)C(=O)O)cc1)NC(=O)[C@H](CC(N)=O)NC(=O)OC(C)(C)C | 0% | 9% | 8% | 85% | – | 40% | – | – | 110%
15 | CCCCCNC(=O)[C@H](Cc1ccc(OC(C(=O)O)C(=O)O)cc1)NC(=O)[C@H](CC[S+](C)[O-])NC(=O)OC(C)(C)C (some centres undefined) | 0% | 7% | 6% | 67% | – | 21% | – | – | 70%

Further lines, with some results ahead:

Row | inhibition [1] | inhibition [2] | inhibition [3] | inhibition [4] | Ki [5] | inhibition [7] | inhibition [8] | inhibition [9] | Structure (SMILES) | Control Uptake [6]
16 | 21% | 9% | 6% | 86% | – | 40% | – | – | CCCCCNC(=O)[C@H](Cc1ccc(OC(C(=O)O)C(=O)O)cc1)NC(=O)[C@H](Cc1ccccc1)NC(=O)NC(C)(C)C | 93%
17 | 0% | 12% | 14% | 92% | – | 54% | – | – | CCCCCNC(=O)[C@H](Cc1ccc(OC(C(=O)O)C(=O)O)cc1)NC(=O)[C@H](Cc1ccccc1)NC(=O)CCN(CC)CC | 89%
18 | 6% | 19% | 11% | 94% | – | 65% | – | – | CCCCCNC(=O)[C@H](Cc1ccc(OC(C(=O)O)C(=O)O)cc1)NC(=O)[C@H](Cc1ccccc1)NC(=O)CCOC | 104%
19 | 0% | 3% | 0% | 83% | – | 16% | – | – | CCCCCNC(=O)[C@H](Cc1ccc(OC(C(=O)O)C(=O)O)cc1)NC(=O)[C@H](CSCc1ccccc1)NC(=O)OC(C)(C)C | 89%
20 | 2% | 14% | 8% | 93% | – | 62% | – | – | CCCCCNC(=O)[C@H](Cc1ccc(OC(C(=O)O)C(=O)O)cc1)NC(=O)[C@H](Cc1ccccc1)NC(=O)CCNC(=O)OC(C)(C)C | 87%
21 | 18% | 10% | 9% | 89% | – | 44% | – | – | CCCCCNC(=O)[C@H](Cc1ccc(OC(C(=O)O)C(=O)O)cc1)NC(=O)[C@H](Cc1c[nH]c2ccccc12)NC(=O)OC(C)(C)C | 92%
22 | 6% | 4% | 10% | 62% | – | 16% | – | – | CCCCCNC(=O)[C@H](Cc1ccc(OC(C(=O)O)C(=O)O)cc1)NC(=O)[C@H](Cc1ccccc1)NS(=O)(=O)Cc1ccccc1 | 98%
23 | 3% | 3% | 0% | 71% | – | 19% | – | – | CCCCCNC(=O)[C@H](Cc1ccc(OC(C(=O)O)C(=O)O)cc1)NC(=O)[C@H](COCc1ccccc1)NC(=O)OC(C)(C)C | 79%
24 | 27% | 7% | – | 91% | 9 µM | 48% | – | 10% | CCCCCNC(=O)[C@H](Cc1ccc(OC(C(=O)O)C(=O)O)cc1)NC(=O)[C@H](Cc1ccccc1)NC(=O)OC(C)(C)C | 88%
25 | 7% | 2% | 0% | 77% | – | 17% | – | – | CCCCCNC(=O)[C@H](Cc1ccc(OC(C(=O)O)C(=O)O)cc1)NC(=O)[C@H](CCc1ccccc1)NC(=O)OC(C)(C)C | 104%
